These results are taken from ChEMBL document CHEMBL1132816, “Arylacetamides as peripherally restricted kappa opioid receptor agonists” (Bioorg Med Chem Lett, 2000).

What all share (format): functional
In assay [1] the test system is Rattus norvegicus. The experiment in a line: The compound was evaluated in vivo for its ability to inhibit formalin induced flinching in rats by intrapaw administration. An outline of the steps:
(§1)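 Rat formalin-induced flinching with intrapaw dosing. Read-out is % inhibition of flinching at the stated dose. Agents reaching ≥80% antagonism at 300 µg were titrated to an A50 in µg.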

For assay [2], the system named is Rattus norvegicus. The experiment in a line: The compound was evaluated in vivo for antagonism of formalin induced flinching in rats at 300 (microg) by intrapaw administration. An outline of the steps:
as §1

The subject of assay [3] is Rattus norvegicus. The experiment in a line: The compound was evaluated in vivo for antagonism of formalin induced […] in rats at 10 […] by subcutaneous administration. An outline of the steps:
(§2)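 Rat formalin-induced flinching with subcutaneous dosing, starting at 10 or 30 mg/kg. Read-out is % inhibition of flinching at the dose given, or an A50 in mg/kg from titration.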

Assay [4] relates to Rattus norvegicus. Nature of the assay: The compound was evaluated in vivo for their ability to inhibit formalin induced flinching in rats by subcutaneous administration. An outline of the steps: as §2
Assay [5] relates to Rattus norvegicus. Nature of the assay: The compound was evaluated in vivo for sedation in rats by subcutaneous administration using Rotarod assay. The settings on record: sc. In a few lines: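 Sedation, taken as a centrally mediated side effect, scored by rotarod performance in rats after subcutaneous dosing. Read-out is the ED50 in mg/kg.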
A general note: Falling from the rotarod earlier than controls is read as motor impairment.

Assay [6] deals with Rattus norvegicus. Nature of the assay: The compound was evaluated in vivo for antagonism of formalin induced flinching in rats at 1000 (microg) by intrapaw administration. An outline of the steps: as §1
For assay [7], the system named is Rattus norvegicus. Nature of the assay: The compound was evaluated in vivo for antagonism of formalin induced financing in rats at 30 […] by subcutaneous administration. An outline of the steps:
as §2

Assay [8] concerns Rattus norvegicus. The experiment in a line: The compound was evaluated in vivo for percent decrease of sedation in rats at 3 mg/kg by subcutaneous administration using Rotarod assay.

Structures are written as SMILES.

`CN(C(=O)Cc1ccccc1[N+](=O)[O-])[C@H](CN1CCCC1)c1ccccc1`: the A50 with Rattus norvegicus [1] turned out to be 29 µg. Consider `CN(C(=O)Cc1ccc(N)cc1)[C@H](CN1CCCC1)c1ccccc1`, for which the Antagonism in the assay on Rattus norvegicus [2] is given as 52%. With `CN(C(=O)Cc1cccc(N(S(C)(=O)=O)S(C)(=O)=O)c1)[C@H](CN1CCCC1)c1ccccc1`, the Antagonism with Rattus norvegicus [2] stood at 91%; in the assay with Rattus norvegicus [3], 15%. In the assay with Rattus norvegicus [4], `CN(C(=O)Cc1cccc(C(F)(F)F)c1)[C@H](CN1CCCC1)c1ccccc1` showed an A50 of 0.02 mg/kg. Besides, the ED50 in the assay with Rattus norvegicus [5] stood at 0.18 mg/kg. On to `CN(C(=O)Cc1cccc([N+](=O)[O-])c1)[C@H](CN1CCCC1)c1ccccc1`, for which, in the assay with Rattus norvegicus [2], the Antagonism amounted to 95%. For `CN(C(=O)Cc1cccc(N)c1)[C@H](CN1CCCC1)c1ccccc1`, the Antagonism in the assay on Rattus norvegicus [2] is recorded as 58%.

Consider `CN(C(=O)Cc1ccc(C(F)(F)F)cc1)[C@H](CN1CCCC1)c1ccccc1`, for which the A50 in the assay on Rattus norvegicus [4] was found to be 0.009 mg/kg; in the assay on Rattus norvegicus [1] it was 0.82 µg. Besides, the 50% effective dose (ED50) in the assay with Rattus norvegicus [5] stood at 0.12 mg/kg. For `CN(C(=O)Cc1ccc(N(S(C)(=O)=O)S(C)(=O)=O)cc1)[C@H](CN1CCCC1)c1ccccc1`, the results for the Antagonism in the assay with Rattus norvegicus [6] and with Rattus norvegicus [7] were 95% and 30%, respectively.

The molecule `CN(C(=O)Cc1ccccc1N(S(C)(=O)=O)S(C)(=O)=O)[C@H](CN1CCCC1)c1ccccc1` gave an Antagonism in the assay on Rattus norvegicus [7] of 21%. The same molecule came in with an A50 in the assay with Rattus norvegicus [1] of 17 µg.

`CN(C(=O)Cc1ccc(Cl)c(Cl)c1N)[C@H](CN1CCCC1)c1ccccc1`: the A50 in the assay with Rattus norvegicus [1] came out at 7 µg. Regarding `CN(C(=O)Cc1ccc(Cl)c(Cl)c1[N+](=O)[O-])[C@H](CN1CCCC1)c1ccccc1`, the A50 in the assay with Rattus norvegicus [4] came to 0.24 mg/kg; in the assay on Rattus norvegicus [1], 5.3 µg. Further, the ED50 in the assay on Rattus norvegicus [5] stood at 0.97 mg/kg. With `CN(C(=O)Cc1ccccc1N)[C@H](CN1CCCC1)c1ccccc1`, the A50 with Rattus norvegicus [4] is 1.5 mg/kg; in the assay with Rattus norvegicus [1], 65 µg. The same molecule yielded an ED50 in the assay on Rattus norvegicus [5] of 8.9 mg/kg. As for `CN(C(=O)Cc1ccc(Cl)c(Cl)c1)[C@H](CN1CCCC1)c1ccccc1` [ICI-199,441], the figures for the A50 in the assay with Rattus norvegicus [4] and in the assay on Rattus norvegicus [1] were 0.05 mg/kg and 0.74 µg, respectively. The molecule further returned an ED50 with Rattus norvegicus [5] of 0.14 mg/kg.

`CN(C(=O)Cc1ccc(Cl)c(Cl)c1N(S(C)(=O)=O)S(C)(=O)=O)[C@H](CN1CCCC1)c1ccccc1` displayed an A50 in the assay on Rattus norvegicus [1] of 28 µg. On to `CN(C(=O)Cc1ccccc1C(F)(F)F)[C@H](CN1CCCC1)c1ccccc1`, for which the Decrease in the assay on Rattus norvegicus [8] is recorded as 71%. Further, the A50 with Rattus norvegicus [4] stood at 0.54 mg/kg.

Broadly, the ED50 is the dose that gives a 50% effect, or the effect in half of the subjects. High values mean a need for a large dose, low ones an effect at a small dose.
